# Laboratory results reported in BindingDB's records for doi:10.1016/j.bmcl.2009.05.073 (Cytrx, 2009).
# pEC50: −log10 of the molar value.
# Assays:
# [1] = Amplification of HSF1 transcriptional activity in human heat shock-induced HeLa cells assessed as granule formation treated 1 hr before heat shock challenge measured after 2 hrs without recovery time by immunocytochemical staining
# [2] = molecular target: T1, Heat shock factor protein 1 (Homo sapiens, UniProt Q00613); experiment: Amplification of HSF1 transcriptional activity in human HeLa cells assessed as granule formation pretreated for 3 hrs by immunocytochemical staining
# T1 sequence (Q00613 whole entry): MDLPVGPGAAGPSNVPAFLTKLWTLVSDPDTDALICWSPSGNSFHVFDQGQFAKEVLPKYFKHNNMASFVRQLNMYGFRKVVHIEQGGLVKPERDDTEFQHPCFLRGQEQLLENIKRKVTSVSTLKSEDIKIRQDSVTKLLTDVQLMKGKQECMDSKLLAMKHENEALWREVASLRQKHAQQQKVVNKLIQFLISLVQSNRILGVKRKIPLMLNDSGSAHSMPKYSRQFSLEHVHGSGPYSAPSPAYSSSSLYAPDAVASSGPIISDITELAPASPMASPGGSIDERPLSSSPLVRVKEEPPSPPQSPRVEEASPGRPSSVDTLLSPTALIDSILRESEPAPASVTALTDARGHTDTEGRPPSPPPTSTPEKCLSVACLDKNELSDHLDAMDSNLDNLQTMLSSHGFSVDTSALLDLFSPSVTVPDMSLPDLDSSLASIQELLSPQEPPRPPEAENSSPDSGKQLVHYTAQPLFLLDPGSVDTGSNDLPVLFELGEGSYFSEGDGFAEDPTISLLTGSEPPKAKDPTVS
# In short: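 HeLa cells pretreated with compound 1 h, then mild heat shock 41 °C for 2 h, no recovery; control arm pretreated 3 h at 37 °C without heat shock. Compound diluted 200-fold, 0.3 to 80 µM range.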
# [3] = molecular target: T1, Heat shock factor protein 1; experiment: Amplification of HSF1 transcriptional activity in human heat shock-induced HeLa cells assessed as granule formation treated 1 hr before heat shock challenge measured after 2 hrs without recovery time by immunocytochemical staining
# In short: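 HeLa cells given compound 1 h before mild heat shock at 41 °C for 2 h, no recovery; compound diluted 200-fold, 0.3 to 80 µM. Unstressed control plates kept at 37 °C for 3 h. HSF1 immunocytochemical staining, imaged at 10×.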
SMILES,pEC50 [1],also measured
"CCCCn1nc(-c2nccs2)nc2c(=O)n(C)c(=O)nc1-2 [1-butyl-6-methyl-3-(thiazol-2-yl)pyrimido[5,4-e][1,2,4]triazine-5,7(1H,6H)-dione]",5.68,–
"CCn1nc(-c2ccc(C)o2)nc2c(=O)n(C)c(=O)nc1-2 [1-ethyl-6-methyl-3-(5-methylfuran-2-yl)pyrimido[5,4-e][1,2,4]triazine-5,7(1H,6H)-dione]",4.33,–
"CCn1nc(-c2ccc(C)o2)[n+]([O-])c2c(=O)n(C)c(=O)nc1-2 [1-ethyl-6-methyl-3-(5-methylfuran-2-yl)-5,7-dioxo-1,5,6,7-tetrahydropyrimido[5,4-e][1,2,4]triazine 4-oxide]",4.69,–
"CCCCn1nc(-c2ncc[nH]2)nc2c(=O)n(C)c(=O)nc1-2 [1-butyl-3-(1H-imidazol-2-yl)-6-methylpyrimido[5,4-e][1,2,4]triazine-5,7(1H,6H)-dione]",5.11,–
"CC(C)CCn1nc(-c2nc3ccccc3s2)nc2c(=O)n(C)c(=O)nc1-2 [3-(benzo[d]thiazol-2-yl)-1-isopentyl-6-methylpyrimido[5,4-e][1,2,4]triazine-5,7(1H,6H)-dione]",5.60,–
"CCCCn1nc(-c2ccc3ccccc3n2)nc2c(=O)n(C)c(=O)nc1-2 [1-butyl-6-methyl-3-(quinolin-2-yl)pyrimido[5,4-e][1,2,4]triazine-5,7(1H,6H)-dione]",5.60,–
"CCCCn1nc(-c2nc3ccccc3[nH]2)nc2c(=O)n(C)c(=O)nc1-2 [3-(1H-benzo[d]imidazol-2-yl)-1-butyl-6-methylpyrimido[5,4-e][1,2,4]triazine-5,7(1H,6H)-dione]",4.39,–
"CCn1nc(-c2ccc(C)s2)[n+]([O-])c2c(=O)n(C)c(=O)nc1-2 [1-ethyl-6-methyl-3-(5-methylthiophen-2-yl)-5,7-dioxo-1,5,6,7-tetrahydropyrimido[5,4-e][1,2,4]triazine 4-oxide]",4.94,–
"CCCCn1nc(-c2ccc(C)o2)[n+]([O-])c2c(=O)n(C)c(=O)nc1-2 [1-butyl-6-methyl-3-(5-methylfuran-2-yl)-5,7-dioxo-1,5,6,7-tetrahydropyrimido[5,4-e][1,2,4]triazine 4-oxide]",5.00,–
"CCn1nc(-c2cccs2)nc2c(=O)n(C)c(=O)nc1-2 [1-ethyl-6-methyl-3-thiophen-2-yl-pyrimido[5,4-e][1,2,4]triazine-5,7-dione]",5.29,–
"CCCCn1nc(-c2ccccc2)nc2c(=O)n(C)c(=O)nc1-2 [1-butyl-6-methyl-3-phenylpyrimido[5,4-e][1,2,4]triazine-5,7(1H,6H)-dione]",4.83,–
"CCn1nc(-c2ccc[nH]2)nc2c(=O)n(C)c(=O)nc1-2 [1-ethyl-6-methyl-3-(1H-pyrrol-2-yl)pyrimido[5,4-e][1,2,4]triazine-5,7(1H,6H)-dione]",4.46,–
"Cn1c(=O)nc2n(Cc3ccc(F)cc3)nc(-c3nc4ccccc4s3)nc-2c1=O [3-(benzo[d]thiazol-2-yl)-1-(4-fluorobenzyl)-6-methylpyrimido[5,4-e][1,2,4]triazine-5,7(1H,6H)-dione]",4.85,–
"CCn1nc(-c2ncc[nH]2)nc2c(=O)n(C)c(=O)nc1-2 [1-ethyl-3-(1H-imidazol-2-yl)-6-methylpyrimido[5,4-e][1,2,4]triazine-5,7(1H,6H)-dione]",4.40,–
"CC(C)Cn1nc(-c2nc3ccccc3s2)nc2c(=O)n(C)c(=O)nc1-2 [3-(benzo[d]thiazol-2-yl)-1-isobutyl-6-methylpyrimido[5,4-e][1,2,4]triazine-5,7(1H,6H)-dione]",5.89,–
"Cn1c(=O)nc2n(Cc3ccccc3)nc(-c3nc4ccccc4s3)nc-2c1=O [3-(benzo[d]thiazol-2-yl)-1-benzyl-6-methylpyrimido[5,4-e][1,2,4]triazine-5,7(1H,6H)-dione]",5.39,–
"CCCCn1nc(-c2ccc(C)o2)nc2c(=O)n(C)c(=O)nc1-2 [1-butyl-6-methyl-3-(5-methylfuran-2-yl)pyrimido[5,4-e][1,2,4]triazine-5,7(1H,6H)-dione]",5.00,–
"CCCCn1nc(-c2ccc(C)s2)[n+]([O-])c2c(=O)n(C)c(=O)nc1-2 [1-butyl-6-methyl-3-(5-methylthiophen-2-yl)-5,7-dioxo-1,5,6,7-tetrahydropyrimido[5,4-e][1,2,4]triazine 4-oxide]",5.07,–
"CCn1nc(-c2ccc[nH]2)[n+]([O-])c2c(=O)n(C)c(=O)nc1-2 [1-ethyl-6-methyl-5,7-dioxo-3-(1H-pyrrol-2-yl)-1,5,6,7-tetrahydropyrimido[5,4-e][1,2,4]triazine 4-oxide]",4.61,–
C=c1c(O)c(O)cc2c1=CC=C1[C@@]2(C)CC[C@@]2(C)[C@@H]3C[C@](C)(C(=O)O)CC[C@]3(C)CC[C@]12C,–,pEC50 [2]: 5.59; pEC50 [3]: 5.96
"CCn1nc(-c2ccc(C)s2)nc2c(=O)n(C)c(=O)nc1-2 [1-ethyl-6-methyl-3-(5-methylthiophen-2-yl)pyrimido[5,4-e][1,2,4]triazine-5,7(1H,6H)-dione]",4.76,–
"CCn1nc(-c2ccco2)nc2c(=O)n(C)c(=O)nc1-2 [1-ethyl-3-(furan-2-yl)-6-methylpyrimido[5,4-e][1,2,4]triazine-5,7(1H,6H)-dione]",5.00,–
"CCCCn1nc(-c2ccc(C)s2)nc2c(=O)n(C)c(=O)nc1-2 [1-butyl-6-methyl-3-(5-methylthiophen-2-yl)pyrimido[5,4-e][1,2,4]triazine-5,7(1H,6H)-dione]",4.77,–
